Experimental data gathered from unrelated publications.
Protocols differ between the studies behind these lines.
Target: Microtubule-associated serine/threonine-protein kinase 1 (MAST1, Homo sapiens, UniProt Q9Y2H9)

SMILES | observed | method | tested at | remaining binding
O=c1nc(-c2ccccn2)sc2ccccc12 | binding | competition with immobilised ligand | 1 µM | 73%
O=C(c1ccc(Nc2nccc(-c3cc4ccccc4s3)n2)cc1)N1CCC(N2CCCC2)CC1 | binding | competition with immobilised ligand | 1 µM | 53%
Cc1cc(-n2nc(Cc3cc(F)cc(C(F)(F)F)c3)nc2C)ccc1C(N)=O | cell-free assay | competition with immobilised ligand | 1 µM | 100%
O=C(NCC1CCOCC1)c1n[nH]cc1NC(=O)c1c(F)cccc1F | binding | competition with immobilised ligand | 1 µM | 51%
CC(=O)C1=C(C)N(c2cccc(C(F)(F)F)c2)C(=O)N[C@@H]1c1ccc(C#N)nc1 | cell-free assay | competition with immobilised ligand | 1 µM | 96.9%
O=C(NCCCN1CCOCC1)c1ccc(Nc2ncc(Cl)c(-c3ccc(Cl)s3)n2)cc1 | binding | competition with immobilised ligand | 1 µM | 63%
COc1ccnn2ncc(-c3ccnc(N(C)C)n3)c12 | binding |  | 1 µM | 99%
CCC(=O)N[C@@H]1CC[C@H](C(=O)N(C)c2ccc(-c3nc4ccccc4o3)cc2)C1 | cell-free assay | competition with immobilised ligand | 1 µM | 94%
c1cncc(-c2cccc(Nc3nccc(NC4CCCCC4)n3)c2)c1 | binding | competition with immobilised ligand | 10 µM | 95%
CN([C@@H]1CCc2c(CC(=O)O)c3ccccc3n2C1)S(=O)(=O)c1ccc(F)cc1 | cell-free assay | competition with immobilised ligand | 1 µM | 100%
CN(CCCC(F)(F)F)c1nccc(-c2cnn3ncccc23)n1 | binding |  | 1 µM | 100%
CNC(=O)[C@@H]1CC[C@@H](n2c(-c3ccc4cnccc4c3)nc3ccc(C(=O)NCc4cccc(C(N)=O)c4)cc32)C1 | binding | competition with immobilised ligand | 1 µM | 100%
Cc1cnc(Nc2ccc(C(=O)N3CCC(N4CCCC4)CC3)cc2)nc1-c1cc2ccccc2s1 | binding | competition with immobilised ligand | 1 µM | 55%
C[C@H]1CCN(c2nccc(-c3cnn4ncccc34)n2)C1 | binding |  | 1 µM | 82%
FC(F)(F)Oc1cccc(-c2cnc3ccc(-c4ccncc4)nn23)c1 | cell-free assay | competition with immobilised ligand | 5 µM | 51%
N[C@H]1CCN(c2nccc(-c3cnn4ncccc34)n2)C1 | binding |  | 1 µM | 100%
C=CC(=O)N1CCC(C(=O)NCC(=O)N2CCN(c3nc(-c4cnc(N)nc4C(F)F)nc(N4CCOCC4)n3)CC2)CC1 | binding | competition with immobilised ligand | 1 µM | 100%
CC1CCCN1c1nccc(-c2cnn3ncccc23)n1 (stereo not drawn) | binding |  | 1 µM | 100%
COc1ncc2cc3ccccc3nc2c1C#N | cell-free assay | competition with immobilised ligand | 5 µM | 98%
F[C@@H]1CCN(c2nccc(-c3cnn4ncccc34)n2)C1 | binding |  | 1 µM | 100%
CC(=O)N1CCC(c2ccc(C(=O)NC3=NCCN3)cc2C(F)(F)F)CC1 | cell-free assay | competition with immobilised ligand | 1 µM | 87%
